# ChEMBL document CHEMBL2390929, “New nitric oxide donating 1,2,4-triazole/oxime hybrids: synthesis, investigation of anti-inflammatory, ulceroginic liability and antiproliferative activities” (Bioorg Med Chem, 2013)
# Tests used:
# [1] = system: Rattus norvegicus; test: Antiinflammatory activity in albino rat assessed as inhibition of carrageenan-induced paw edema at 0.28 mmol/kg, po after 2 hrs relative to control; assay type: functional
# In short: (§1)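 Adult male albino rats (120–140 g), four per group, fasted 24 h with water allowed. Test agent suspended in 0.5% w/v aqueous CMC and given orally at 0.28 mmol/kg; controls received CMC alone. After 30 min, 0.1 mL fresh 1% carrageenan in saline was injected subplantar into the right hind paw and saline into the left. Paw thickness was measured by Vernier caliper; % inhibition = [(VR−VL)control − (VR−VL)treated]/(VR−VL)control ×100. Mean ± SEM, one-way ANOVA.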
# [2] = Induction of nitric oxide release in phosphate buffer at pH 7.4 at 0.1 mM after 6 hrs by Griess method in presence of 0.5 mM of N-acetylcysteine; assay type: physicochemical; settings: pH 7.4, 6 h, 100 µM
# In short: (§2)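 Compound in DMF diluted to final 10^-4 M in 1:1 50 mM phosphate buffer pH 7.4/MeOH with 5×10^-4 M N-acetylcysteine, 37 °C. Aliquot mixed with Griess reagent, 10 min at room temperature, A546 read. Nitrite quantified against sodium nitrite standards (10–80 nmol/mL); NO expressed as mol/mol. n = 4 reaction mixtures per compound.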
# [3] = system: Rattus norvegicus; test: Antiinflammatory activity in albino rat assessed as inhibition of carrageenan-induced paw edema at 0.28 mmol/kg, po after 4 hrs relative to control; assay type: functional; in short: as §1
# [4] = Induction of nitric oxide release in phosphate buffer at pH 7.4 at 0.1 mM after 1 hr by Griess method in presence of 0.5 mM of N-acetylcysteine; assay type: physicochemical; settings: pH 7.4, 1 h, 100 µM; in short: as §2
# [5] = system: Rattus norvegicus; test: Antiinflammatory activity in albino rat assessed as inhibition of carrageenan-induced paw edema at 0.28 mmol/kg, po after 1 hr relative to control; assay type: functional; in short: as §1
# [6] = Induction of nitric oxide release in phosphate buffer at pH 7.4 at 0.1 mM after 2 hrs by Griess method in presence of 0.5 mM of N-acetylcysteine; assay type: physicochemical; settings: pH 7.4, 2 h, 100 µM; in short: as §2
# [7] = Induction of nitric oxide release in phosphate buffer at pH 7.4 at 0.1 mM after 5 hrs by Griess method in presence of 0.5 mM of N-acetylcysteine; assay type: physicochemical; settings: pH 7.4, 5 h, 100 µM; in short: as §2
# [8] = Induction of nitric oxide release in phosphate buffer at pH 7.4 at 0.1 mM after 4 hrs by Griess method in presence of 0.5 mM of N-acetylcysteine; assay type: physicochemical; settings: pH 7.4, 4 h, 100 µM; in short: as §2
# [9] = system: Rattus norvegicus; test: Antiinflammatory activity in albino rat assessed as inhibition of carrageenan-induced paw edema at 0.28 mmol/kg, po after 5 hrs relative to control; assay type: functional; in short: as §1
# [10] = system: Rattus norvegicus; test: Antiinflammatory activity in albino rat assessed as inhibition of carrageenan-induced paw edema at 0.28 mmol/kg, po after 3 hrs relative to control; assay type: functional; in short: as §1
# [11] = system: Rattus norvegicus; test: Gastrointestinal toxicity in albino rat assessed as ulcer index at 0.28 mmol/kg, po (reference value: 0.60 +/- 0.05); assay type: organism-based; settings: in vivo
# [12] = Induction of nitric oxide release in phosphate buffer at pH 7.4 at 0.1 mM after 3 hrs by Griess method in presence of 0.5 mM of N-acetylcysteine; assay type: physicochemical; settings: pH 7.4, 3 h, 100 µM; in short: as §2
# [13] = system: Rattus norvegicus; test: Gastrointestinal toxicity in albino rat assessed as histopathological analysis at 0.28 mmol/kg, po using haematoxylin and eosin staining by light microscopic analysis; assay type: organism-based; settings: in vivo
# In short: (§3)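 Adult male albino rats (120–140 g, Minia University), groups of four, fasted 24 h with water allowed. Oral dose 0.28 mmol/kg suspended in 0.5% aqueous CMC; vehicle-only controls. Gastric sections dewaxed, stained with haematoxylin 5–7 min, differentiated in 1% HCl/70% alcohol, counterstained with 1% eosin 10 min. Cleared in xylene, mounted, examined by light microscopy at ×400.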
# [14] = system: Rattus norvegicus; test: Gastrointestinal toxicity in albino rat assessed as acute inflammatory cell infiltrating its whole thickness and apparently destroying epithelial lining of gastric pits at 0.28 mmol/kg, po using haematoxylin and eosin staining by light microscopic analysis; assay type: organism-based, Stomach; settings: in vivo; in short: as §3
# [15] = system: Rattus norvegicus; test: Gastrointestinal toxicity in albino rat assessed as decreased in thickness with marked loss of mucosal membrane at areas of ulceration at 0.28 mmol/kg, po using haematoxylin and eosin staining by light microscopic analysis; assay type: organism-based; settings: in vivo; in short: as §3
# [16] = system: Rattus norvegicus; test: Gastrointestinal toxicity in albino rat assessed as severe atrophic gastritis and gland atrophy at 0.28 mmol/kg, po using haematoxylin and eosin staining by light microscopic analysis; assay type: organism-based; settings: in vivo; in short: as §3
# [17] = system: Rattus norvegicus; test: Gastrointestinal toxicity in albino rat assessed as acute inflammatory cell infiltrating its whole thickness and apparently destroying surface of epithelium at 0.28 mmol/kg, po using haematoxylin and eosin staining by light microscopic analysis; assay type: organism-based; settings: in vivo; in short: as §3
# [18] = system: Rattus norvegicus; test: Gastrointestinal toxicity in albino rat assessed as apoptotic glandular epithelial cells at 0.28 mmol/kg, po using haematoxylin and eosin staining by light microscopic analysis; assay type: organism-based, Epithelial cell; settings: in vivo; in short: as §3
# [19] = system: Rattus norvegicus; test: Gastrointestinal toxicity in albino rat assessed as capillary vasodilatation associated with accumulation of edema fluid in lamina propria at 0.28 mmol/kg, po using haematoxylin and eosin staining by light microscopic analysis; assay type: organism-based; settings: in vivo; in short: as §3
Structure (SMILES),inhibition in vivo at 280 µmol/kg [1] [%],Activity [2] [mol/mol],inhibition in vivo at 280 µmol/kg [3] [%],Activity [4] [mol/mol],inhibition in vivo at 280 µmol/kg [5] [%],Activity [6] [mol/mol],Activity [7] [mol/mol],Activity [8] [mol/mol],inhibition in vivo at 280 µmol/kg [9] [%],inhibition in vivo at 280 µmol/kg [10] [%],UI [11],Activity [12] [mol/mol],Activity [13],Activity [14],Activity [15],Activity [16],Activity [17],Activity [18],Activity [19]
CCn1c(SC/C(=N/O)c2ccccc2)nnc1-c1ccc(OC)cc1,72,0.12,78,0.08,69,0.11,0.14,0.19,71,75,2.53,0.14,–,–,–,–,–,–,–
CCn1c(SC/C(=N/O)c2ccccc2)nnc1-c1cc(OC)c(OC)c(OC)c1,67,0.14,79,0.11,63,0.12,0.18,0.21,74,69,3.66,0.12,–,–,–,–,–,–,–
C=CCn1c(SCC(=O)c2ccccc2)nnc1-c1ccccc1,58,–,66,–,43,–,–,–,66,70,2.44,–,–,–,–,–,–,–,–
C=CCn1c(SCC(=O)c2ccccc2)nnc1-c1ccc(OC)cc1,53,–,67,–,49,–,–,–,61,63,5.34,–,–,–,–,–,–,–,–
C=CCn1c(SCC(=O)c2ccccc2)nnc1-c1ccc(OC)c(OC)c1,63,–,72,–,61,–,–,–,62,64,4.26,–,–,–,–,–,–,–,–
C=CCn1c(SCC(=O)c2ccccc2)nnc1-c1cc(OC)c(OC)c(OC)c1,62,–,66,–,49,–,–,–,60,66,6.39,–,–,–,–,–,–,–,–
CCn1c(SCC(=O)c2ccccc2)nnc1-c1ccccc1,55,–,63,–,52,–,–,–,51,61,4.49,–,–,–,–,–,–,–,–
CCn1c(SCC(=O)c2ccccc2)nnc1-c1ccc(OC)cc1,60,–,70,–,53,–,–,–,61,67,6.59,–,–,–,–,–,–,–,–
CCn1c(SCC(=O)c2ccccc2)nnc1-c1ccc(OC)c(OC)c1,55,–,73,–,42,–,–,–,69,61,7.36,–,Non-toxic,–,–,–,–,–,–
CCn1c(SCC(=O)c2ccccc2)nnc1-c1cc(OC)c(OC)c(OC)c1,41,–,72,–,29,–,–,–,59,49,3.42,–,–,–,–,–,–,–,–
O=C(CSc1nnc(-c2ccccc2)n1-c1ccccc1)c1ccccc1,60,–,68,–,53,–,–,–,63,64,9.58,–,–,–,–,–,–,–,–
COc1ccc(-c2nnc(SCC(=O)c3ccccc3)n2-c2ccccc2)cc1,57,–,68,–,52,–,–,–,61,58,8.74,–,–,–,–,–,–,–,–
COc1ccc(-c2nnc(SCC(=O)c3ccccc3)n2-c2ccccc2)cc1OC,57,–,65,–,56,–,–,–,59,59,9.41,–,–,–,–,–,–,–,–
COc1cc(-c2nnc(SCC(=O)c3ccccc3)n2-c2ccccc2)cc(OC)c1OC,51,–,73,–,44,–,–,–,72,68,5.29,–,–,–,–,–,–,–,–
C=CCn1c(SC/C(=N\O)c2ccccc2)nnc1-c1ccccc1,60,0.17,77,0.06,58,0.1,0.22,0.16,68,65,2.3,0.13,–,–,–,–,–,–,–
C=CCn1c(SC/C(=N/O)c2ccccc2)nnc1-c1ccc(OC)cc1,66,0.14,76,0.09,61,0.12,0.15,0.15,57,67,1.14,0.12,–,–,–,–,–,–,–
C=CCn1c(SC/C(=N/O)c2ccccc2)nnc1-c1cc(OC)c(OC)c(OC)c1,68,0.17,73,0.08,61,0.1,0.17,0.13,77,70,5.52,0.12,–,–,–,–,–,–,–
COc1ccc2c(c1)c(CC(=O)O)c(C)n2C(=O)c1ccc(Cl)cc1 [INDOMETHACIN],67,–,83,–,51,–,–,–,87,74,63.45,–,–,Toxic,Toxic,Toxic,Toxic,Toxic,Toxic
